Reference: ChEMBL document CHEMBL3804782, “Targeting the BACE1 Active Site Flap Leads to a Potent Inhibitor That Elicits Robust Brain Aβ Reduction in Rodents” (ACS Med Chem Lett, 2016)
Active and inactive are the calls of the source. No cut-off for these calls is given here.

Tests used:
[1] = Metabolic stability in mouse liver microsomes assessed as parent compound remaining at 0.5 uM after 10 mins; type: ADME; conditions: read-out: Stability
[2] = Metabolic stability in human liver microsomes assessed as parent compound remaining at 0.5 uM after 10 mins; type: ADME; conditions: read-out: Stability
[3] = Metabolic stability in rat liver microsomes assessed as parent compound remaining at 0.5 uM after 10 mins; type: ADME; conditions: read-out: Stability
Beta-secretase 1 = Beta-secretase 1 (Homo sapiens, UniProt P56817); assay: Inhibition of BACE1 in human H4 cells expressing APP751 Swedish mutant assessed as inhibition of amyloid beta 40 or amyloid beta 42 production incubated for 19 hrs by microplate reader analysis; type: cell-based
Rattus norvegicus [4] = assay: Antialzheimer activity in rat assessed as free drug concentration in plasma required for reduction in amyloid beta (1 to 42) level in brain at 1 to 10 mg/kg, po measured at 5 hrs post dose; type: functional, organism-based
[5] = Drug level in rat brain at 1 mg/kg, po after 5 hrs; type: ADME, organism-based; conditions: read-out: Drug uptake
Summary of the method: (§1)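 Female rats given a single oral dose in PEG-400/EtOH/Tween 80 (84:15:1). Plasma and brain were collected 5 h postdose, 5 rats per dose, to measure drug exposure and brain Aβ levels. Values are means (n = 5) with SD.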

[6] = Plasma concentration in rat at 10 mg/kg, po after 5 hrs; type: ADME, organism-based; summary of the method: as §1
[7] = Drug level in rat brain at 3 mg/kg, po after 5 hrs; type: ADME, organism-based; conditions: read-out: Drug uptake; summary of the method: as §1
Mus musculus = assay: Antialzheimer activity in mouse assessed as reduction in amyloid beta 42 level in brain at 10 mg/kg, po by ELISA relative to control; type: functional
Rattus norvegicus [8] = assay: Antialzheimer activity in po dosed rat assessed as reduction in amyloid beta (1 to 40) level in brain measured at 5 hrs post dose by ELISA; type: functional, organism-based; summary of the method: as §1
[9] = Drug level in rat brain at 10 mg/kg, po after 5 hrs; type: ADME, organism-based; conditions: read-out: Drug uptake; summary of the method: as §1
[10] = Ratio of drug level in rat brain to plasma at 1 mg/kg, po after 5 hrs; type: ADME, organism-based; conditions: read-out: BPR; summary of the method: as §1
Cytochrome P450 2D6 = Cytochrome P450 2D6 (Homo sapiens, UniProt P10635); assay: Inhibition of CYP2D6 (unknown origin) expressed in baculovirus infected insect cells using AMMC as susbtrate incubated for 45 mins by plate reader analysis in presence of NADP+; type: ADME
Cytochrome P450 3A4 [11] = target: T1, Cytochrome P450 3A4 (Homo sapiens, UniProt P08684); assay: Inhibition of CYP3A4 (unknown origin) expressed in baculovirus infected insect cells using benzyloxyresorufin as susbtrate incubated for 45 mins by plate reader analysis in presence of NADP+; type: ADME
Plasma [12] = assay: Free plasma concentration in rat at 1 to 10 mg/kg, po measured at 5 hrs post dose; type: ADME, organism-based; conditions: in vivo
Rattus norvegicus [13] = assay: Antialzheimer activity in rat assessed as total plasma concentration required for reduction in amyloid beta (1 to 42) level in brain at 1 to 10 mg/kg, po measured at 5 hrs post dose; type: functional, organism-based
Cytochrome P450 3A4 [14] = target: T1, Cytochrome P450 3A4; assay: Inhibition of CYP3A4 (unknown origin) expressed in baculovirus infected insect cells using BFC as susbtrate incubated for 45 mins by plate reader analysis in presence of NADP+; type: ADME
Cytochrome P450 2C19 = Cytochrome P450 2C19 (Homo sapiens, UniProt P33261); assay: Inhibition of CYP2C19 (unknown origin) expressed in baculovirus infected insect cells using CEC as susbtrate incubated for 45 mins by plate reader analysis in presence of NADP+; type: ADME
Cytochrome P450 1A2 = target: T2, Cytochrome P450 1A2 (Homo sapiens, UniProt P05177); assay: Inhibition of CYP1A2 (unknown origin) expressed in baculovirus infected insect cells using CEC as susbtrate incubated for 45 mins by plate reader analysis in presence of NADP+; type: ADME
T2 sequence (P05177 whole entry): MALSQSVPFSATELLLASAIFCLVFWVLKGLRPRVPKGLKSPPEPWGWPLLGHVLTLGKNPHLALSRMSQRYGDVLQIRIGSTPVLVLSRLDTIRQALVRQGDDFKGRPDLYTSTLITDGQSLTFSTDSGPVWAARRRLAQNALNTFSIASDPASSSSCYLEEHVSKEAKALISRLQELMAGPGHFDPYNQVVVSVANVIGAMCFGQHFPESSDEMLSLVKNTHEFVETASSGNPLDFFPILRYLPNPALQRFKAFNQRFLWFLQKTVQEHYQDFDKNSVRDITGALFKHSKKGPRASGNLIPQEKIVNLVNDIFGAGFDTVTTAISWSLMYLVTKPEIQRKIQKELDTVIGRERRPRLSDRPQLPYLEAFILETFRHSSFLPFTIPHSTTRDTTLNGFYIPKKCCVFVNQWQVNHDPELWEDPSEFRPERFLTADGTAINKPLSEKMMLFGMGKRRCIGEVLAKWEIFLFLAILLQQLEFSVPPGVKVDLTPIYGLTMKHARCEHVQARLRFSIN

Rattus norvegicus [15] = assay: Antialzheimer activity in po dosed rat assessed as reduction in amyloid beta (1 to 42) level in brain measured at 5 hrs post dose by ELISA; type: functional, organism-based; summary of the method: as §1
Rattus norvegicus [16] = assay: Antialzheimer activity in po dosed rat assessed as reduction in total amyloid beta level in brain measured at 5 hrs post dose by ELISA; type: functional, organism-based; summary of the method: as §1
[17] = Ratio of drug level in rat brain to plasma at 10 mg/kg, po after 5 hrs; type: ADME, organism-based; conditions: read-out: BPR; summary of the method: as §1
Cytochrome P450 2C9 = Cytochrome P450 2C9 (Homo sapiens, UniProt P11712); assay: Inhibition of CYP2C9 (unknown origin) expressed in baculovirus infected insect cells using MFC as susbtrate incubated for 45 mins by plate reader analysis in presence of NADP+; type: ADME
Cytochrome P450 2C8 = target: T3, Cytochrome P450 2C8 (Homo sapiens, UniProt P10632); assay: Inhibition of CYP2C8 (unknown origin); type: ADME
T3 sequence (P10632 whole entry): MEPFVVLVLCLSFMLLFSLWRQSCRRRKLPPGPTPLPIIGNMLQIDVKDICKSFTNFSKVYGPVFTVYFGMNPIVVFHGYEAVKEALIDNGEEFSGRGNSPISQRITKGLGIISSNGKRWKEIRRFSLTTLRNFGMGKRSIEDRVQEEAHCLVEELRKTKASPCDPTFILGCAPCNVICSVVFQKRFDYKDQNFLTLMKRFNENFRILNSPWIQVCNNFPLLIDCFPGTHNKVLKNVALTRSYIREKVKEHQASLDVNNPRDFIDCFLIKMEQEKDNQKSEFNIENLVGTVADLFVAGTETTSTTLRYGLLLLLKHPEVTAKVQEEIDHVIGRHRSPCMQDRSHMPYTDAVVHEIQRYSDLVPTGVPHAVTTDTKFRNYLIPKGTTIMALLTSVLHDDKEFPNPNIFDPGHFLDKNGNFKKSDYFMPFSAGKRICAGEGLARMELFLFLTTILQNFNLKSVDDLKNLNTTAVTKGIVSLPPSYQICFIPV

Plasma [18] = assay: Drug metabolism in mouse plasma assessed as (4S,6S)-4-(5-amino-2,3-difluorophenyl)-6-(3,5-dimethylisoxazol-4-yl)-4-methyl-5,6-dihydro-4H-1,3-thiazin-2-amine formation at 10 mg/kg, po after 3 hrs; type: ADME, organism-based; conditions: in vivo
[19] = Plasma concentration in rat at 3 mg/kg, po after 5 hrs; type: ADME, organism-based; summary of the method: as §1
[20] = Plasma concentration in rat at 1 mg/kg, po after 5 hrs; type: ADME, organism-based; summary of the method: as §1
[21] = Ratio of drug level in rat brain to plasma at 3 mg/kg, po after 5 hrs; type: ADME, organism-based; conditions: read-out: BPR; summary of the method: as §1
[22] = Plasma protein binding in rat at 1 to 10 mg/kg, po measured at 5 hrs post dose; type: ADME, organism-based; conditions: read-out: PPB (converted)
Salmonella typhimurium = assay: Mutagenicity in Salmonella typhimurium by Ames test; type: toxicity, organism-based; conditions: salmonella enterica subsp. enterica serovar typhimurium
Rattus norvegicus [23] = assay: Antialzheimer activity in rat assessed as reduction in amyloid beta level in brain at 30 mg/kg, po measured at 5 hrs post dose by ELISA; type: functional, organism-based

Chain of Beta-secretase 1 (P56817 whole entry): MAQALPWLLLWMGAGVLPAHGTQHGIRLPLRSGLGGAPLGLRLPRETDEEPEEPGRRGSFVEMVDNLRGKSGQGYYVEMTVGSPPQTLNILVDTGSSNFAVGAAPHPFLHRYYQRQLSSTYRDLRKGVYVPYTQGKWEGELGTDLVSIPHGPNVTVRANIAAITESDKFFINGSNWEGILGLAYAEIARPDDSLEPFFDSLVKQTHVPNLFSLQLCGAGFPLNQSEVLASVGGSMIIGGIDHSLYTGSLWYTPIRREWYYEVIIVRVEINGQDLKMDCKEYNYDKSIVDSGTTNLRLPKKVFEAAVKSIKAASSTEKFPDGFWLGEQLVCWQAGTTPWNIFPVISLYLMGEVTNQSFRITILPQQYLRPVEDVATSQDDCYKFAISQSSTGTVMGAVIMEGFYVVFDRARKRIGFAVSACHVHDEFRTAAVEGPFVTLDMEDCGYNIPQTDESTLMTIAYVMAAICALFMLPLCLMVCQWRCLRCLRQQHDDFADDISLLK
T1 sequence (P08684 whole entry): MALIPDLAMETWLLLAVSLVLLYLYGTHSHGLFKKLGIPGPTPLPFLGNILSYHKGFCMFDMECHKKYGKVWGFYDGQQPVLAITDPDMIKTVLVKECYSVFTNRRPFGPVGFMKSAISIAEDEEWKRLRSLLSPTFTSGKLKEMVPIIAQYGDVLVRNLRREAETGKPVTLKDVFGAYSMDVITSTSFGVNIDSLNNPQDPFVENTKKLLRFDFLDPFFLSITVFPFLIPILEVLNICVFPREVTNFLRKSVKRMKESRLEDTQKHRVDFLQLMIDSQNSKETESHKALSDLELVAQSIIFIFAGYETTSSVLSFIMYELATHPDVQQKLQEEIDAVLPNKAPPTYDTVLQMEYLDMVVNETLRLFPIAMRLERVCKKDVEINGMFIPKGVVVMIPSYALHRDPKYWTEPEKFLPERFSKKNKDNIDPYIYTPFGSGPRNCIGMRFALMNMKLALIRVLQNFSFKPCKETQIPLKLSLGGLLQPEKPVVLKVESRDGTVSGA
Chain of Cytochrome P450 2D6 (P10635 whole entry): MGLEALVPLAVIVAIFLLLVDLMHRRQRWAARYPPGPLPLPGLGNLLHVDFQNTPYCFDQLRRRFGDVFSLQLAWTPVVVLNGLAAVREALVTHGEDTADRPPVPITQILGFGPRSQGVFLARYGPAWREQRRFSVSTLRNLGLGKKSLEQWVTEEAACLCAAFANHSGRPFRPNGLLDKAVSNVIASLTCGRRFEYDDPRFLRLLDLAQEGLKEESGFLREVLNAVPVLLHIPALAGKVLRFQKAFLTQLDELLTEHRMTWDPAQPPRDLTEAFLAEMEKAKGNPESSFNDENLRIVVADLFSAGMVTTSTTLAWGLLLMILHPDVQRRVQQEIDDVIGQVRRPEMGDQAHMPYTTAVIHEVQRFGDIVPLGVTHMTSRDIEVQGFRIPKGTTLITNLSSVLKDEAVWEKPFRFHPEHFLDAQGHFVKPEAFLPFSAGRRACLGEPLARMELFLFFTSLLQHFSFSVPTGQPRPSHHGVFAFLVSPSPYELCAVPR
Chain of Cytochrome P450 2C9 (P11712 whole entry): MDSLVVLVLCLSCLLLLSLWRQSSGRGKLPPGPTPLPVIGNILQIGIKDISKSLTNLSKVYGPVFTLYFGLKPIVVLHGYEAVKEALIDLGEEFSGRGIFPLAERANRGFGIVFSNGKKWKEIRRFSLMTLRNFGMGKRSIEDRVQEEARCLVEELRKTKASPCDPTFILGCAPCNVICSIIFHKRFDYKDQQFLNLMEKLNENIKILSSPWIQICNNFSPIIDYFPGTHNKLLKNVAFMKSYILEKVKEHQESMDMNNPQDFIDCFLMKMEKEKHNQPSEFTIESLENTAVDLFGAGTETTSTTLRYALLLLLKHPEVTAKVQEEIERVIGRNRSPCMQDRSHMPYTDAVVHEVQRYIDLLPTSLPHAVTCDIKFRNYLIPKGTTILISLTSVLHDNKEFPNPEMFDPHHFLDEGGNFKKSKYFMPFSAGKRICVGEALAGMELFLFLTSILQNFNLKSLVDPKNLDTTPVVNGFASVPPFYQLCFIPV
Chain of Cytochrome P450 2C19 (P33261 whole entry): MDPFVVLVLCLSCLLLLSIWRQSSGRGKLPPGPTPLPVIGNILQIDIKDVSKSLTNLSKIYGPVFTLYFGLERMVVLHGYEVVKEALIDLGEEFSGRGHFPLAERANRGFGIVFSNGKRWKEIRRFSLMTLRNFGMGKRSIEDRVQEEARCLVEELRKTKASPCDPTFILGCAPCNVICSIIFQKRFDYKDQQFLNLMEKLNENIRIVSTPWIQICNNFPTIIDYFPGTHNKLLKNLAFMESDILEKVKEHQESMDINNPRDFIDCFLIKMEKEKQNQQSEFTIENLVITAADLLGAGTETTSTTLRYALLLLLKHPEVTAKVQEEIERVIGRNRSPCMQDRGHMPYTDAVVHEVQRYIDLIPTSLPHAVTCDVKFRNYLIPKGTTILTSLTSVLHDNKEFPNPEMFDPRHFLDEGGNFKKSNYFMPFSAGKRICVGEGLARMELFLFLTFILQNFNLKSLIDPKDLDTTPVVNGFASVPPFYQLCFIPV

Cc1noc(C)c1[C@@H]1C[C@@](C)(c2cc(F)cc(NC(=O)c3ccc(Cl)cn3)c2)N=C(N)S1
remaining at 10 min, 0.5 µM [1]: 13% | remaining at 10 min, 0.5 µM [2]: 39% | remaining at 10 min, 0.5 µM [3]: 26% | IC50 (Beta-secretase 1): 2.3 nM

COc1ccc([C@@H]2C[C@@H](c3cc(-c4cncnc4)c(F)cc3F)N=C(N)S2)cc1OC
IC50 (Beta-secretase 1): 290 nM

COc1cnc(C(=O)Nc2cc(F)c(F)c([C@]3(C)C[C@@H](c4c(C)noc4C)SC(N)=N3)c2)cn1
EC50 (Rattus norvegicus [4]): 13 nM | concentration at 5 h [5]: 67 nM | concentration at 5 h [6]: 1500 nM | concentration at 5 h [7]: 160 nM | inhibition in vivo at 10 mg/kg (Mus musculus): 85% | inhibition (Rattus norvegicus [8]): Dose-dependent effect | concentration at 5 h [9]: 420 nM | Kp at 5 h [10]: 0.44 | IC50 (Cytochrome P450 2D6): > 20000 nM | IC50 (Cytochrome P450 3A4 [11]): > 20000 nM | remaining at 10 min, 0.5 µM [1]: 74% | remaining at 10 min, 0.5 µM [2]: 81% | Cp(f) (Plasma [12]): 13 nM | EC50 (Rattus norvegicus [13]): 260 nM | IC50 (Cytochrome P450 3A4 [14]): > 20000 nM | IC50 (Cytochrome P450 2C19): > 20000 nM | IC50 (Cytochrome P450 1A2): > 20000 nM | inhibition (Rattus norvegicus [15]): Dose-dependent effect | inhibition (Rattus norvegicus [16]): Dose-dependent effect | Kp at 5 h [17]: 0.3 | IC50 (Cytochrome P450 2C9): > 20000 nM | IC50 (Cytochrome P450 2C8): 5000 nM | Drug metabolism (Plasma [18]): metabolite_detected | concentration at 5 h [19]: 360 nM | concentration at 5 h [20]: 150 nM | remaining at 10 min, 0.5 µM [3]: 69% | Kp at 5 h [21]: 0.46 | IC50 (Beta-secretase 1): 0.9 nM

Cc1noc(C)c1[C@]1(C)C[C@@H](c2cc(-c3cncnc3)c(F)cc2F)N=C(N)S1 (relative stereo)
IC50 (Beta-secretase 1): 3700 nM

Cc1noc(C)c1[C@@H]1C[C@@](C)(c2cc(N)cc(F)c2F)N=C(N)S1
fraction unbound at 5 h [22]: 0.05 | Activity (Salmonella typhimurium): Non-toxic

Cc1noc(C)c1[C@@H]1C[C@@](C)(c2cccc(NC(=O)c3ccc(Cl)cn3)c2F)N=C(N)S1
remaining at 10 min, 0.5 µM [1]: 38% | remaining at 10 min, 0.5 µM [2]: 38% | remaining at 10 min, 0.5 µM [3]: 43% | IC50 (Beta-secretase 1): 160 nM

Cc1noc(C)c1[C@@H]1C[C@@H](c2cc(NC(=O)c3ccc(Cl)cn3)ccc2F)N=C(N)S1
IC50 (Beta-secretase 1): 5 nM

Cc1noc(C)c1[C@@H]1C[C@@](C)(c2cc(NC(=O)c3ccc(Cl)cn3)c(F)cc2F)N=C(N)S1
remaining at 10 min, 0.5 µM [1]: 75% | remaining at 10 min, 0.5 µM [2]: 78% | remaining at 10 min, 0.5 µM [3]: 76% | IC50 (Beta-secretase 1): 31 nM

COc1ccc([C@@H]2C[C@@H](c3cccc(-c4cncnc4)c3)N=C(N)S2)cc1OC
IC50 (Beta-secretase 1): 1100 nM

Cc1noc(C)c1[C@@H]1C[C@@H](c2cc(-c3cncnc3)c(F)cc2F)N=C(N)S1
IC50 (Beta-secretase 1): 70 nM

Cc1noc(C)c1[C@@H]1C[C@@](C)(c2cc(NC(=O)c3ccc(Cl)cn3)cc(F)c2F)N=C(N)S1
remaining at 10 min, 0.5 µM [1]: 58% | remaining at 10 min, 0.5 µM [2]: 87% | remaining at 10 min, 0.5 µM [3]: 63% | IC50 (Beta-secretase 1): 0.7 nM

Cc1oncc1[C@]1(C)C[C@@H](c2cc(-c3cncnc3)c(F)cc2F)N=C(N)S1 (racemic)
IC50 (Beta-secretase 1): 180 nM

Cc1noc(C)c1[C@@H]1C[C@@](C)(c2cc(-c3cncnc3)c(F)cc2F)N=C(N)S1
inhibition (Rattus norvegicus [23]): Active | remaining at 10 min, 0.5 µM [1]: 48% | remaining at 10 min, 0.5 µM [2]: 23% | remaining at 10 min, 0.5 µM [3]: 49%
